From ChEMBL document CHEMBL5506026, “New Improved cGMP Analogues to Target Rod Photoreceptor Degeneration” (J Med Chem, 2024)
Active and inactive are the calls of the source. The calls are words filed in the database; no cut-off is given here.

What was measured:
661W-A11 [1] = assay: Neuroprotective activity against zaprinast induced mouse 661W-A11 cells assessed as reduction in cell death at 50 uM preincubated for 2 hrs followed by zaprinast addition at 200 uM and measured after 48 hrs by TUNEL assay; assay type: functional, cell-based; conditions: time 50.0 hrs
Method in brief: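 661W-A11 cells seeded 20,000/well; 2 h pretreatment with 50 µM compound, then 200 µM zaprinast 48 h. Fixed in 2% paraformaldehyde, permeabilized in citrate/0.1% Triton X-100 on ice, TUNEL (TMR red) 30 min at 37 °C, DAPI counterstain, fluorescence microscopy. Death = TUNEL+ cells/DAPI+ cells. ≥3 biological replicates, mean ± SD.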

[2] = system: Primary photoreceptor cell; assay: Neuroprotective activity in rd1 mouse Primary photoreceptor cells harboring loss of function mutation in Pde6b gene assessed as reduction in cell death at 50 uM administered at day 10 of differentiation and measured after 24 hrs by TUNEL assay; assay type: functional, cell-based
Method in brief: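 Neurosphere-derived retinal stem cells from rd1 mouse eyes differentiated in vitro into photoreceptors. 50 µM compound or vehicle added on day 10; TUNEL on day 11 (24 h exposure), scored as TUNEL+/DAPI+ nuclei by fluorescence microscopy. ≥3 biological replicates, mean ± SD.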

661W-A11 [3] = assay: Neuroprotective activity against zaprinast induced mouse 661W-A11 cells assessed as increase in cell viability at 50 uM preincubated for 2 hrs followed by zaprinast addition at 200 uM and measured after 48 hrs by MTT assay; assay type: functional, cell-based; conditions: time 50.0 hrs
Method in brief: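 661W-A11 cells seeded 6000/well; 24 h later pretreated 2 h with 50 µM compound, then 200 µM zaprinast 48 h with compound present. MTT 1 mg/mL for 90 min at 37 °C, formazan in isopropanol, OD 570 nm. Viability normalized to matched vehicle (H2O or DMSO) set at 100%. ≥3 biological replicates, mean ± SD.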

[4] = Neuroprotective activity against zaprinast induced mouse 661W-A11 cells assessed as increase in cell viability at 1 to 1000 uM preincubated for 2 hrs followed by zaprinast addition at 200 uM and measured after 48 hrs by MTT assay relative to control; assay type: functional; conditions: dose 1-1000 µM, time 50 hrs
Method in brief: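 661W-A11 rod-like cells (DMEM 1 mg/mL glucose, 10% FBS, 37 °C, 5% CO2) seeded 6000/well; next day pretreated 2 h with 1 µM–1 mM compound, then 200 µM zaprinast 48 h with compound present. MTT 1 mg/mL, 90 min at 37 °C, formazan in isopropanol, OD 570 nm. EC50 from dose–response curve; ≥3 biological replicates, mean ± SEM.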

[5] = Cytotoxicity against mouse 661W-A11 cells assessed as reduction in cell viability at 1 to 1000 uM incubated for 48 hrs by MTT assay; assay type: toxicity, cell-based; conditions: 661w-a11, 48 h, dose 1-1000 µM
Method in brief: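 661W-A11 rod-like mouse photoreceptor line (1 mg/mL glucose DMEM, 10% FBS, 37 °C, 5% CO2), seeded 6000 cells/well; next day exposed to scaling concentrations (1 μM to 1 mM) for 48 h in H2O or DMSO vehicle, matched vehicle controls. MTT 1 mg/mL, 90 min at 37 °C; formazan dissolved in isopropanol, OD 570 nm; untreated cells set as 100% viability; at least three biological replicates.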

In the case of `O=c1c2nc(Br)n([C@@H]3O[C@@H]4CO[P@@]([O-])(=S)O[C@H]4[C@H]3O)c2nc2[nH]c(-c3ccccc3)cn12.[Na+]`, the Activity (661W-A11 [1]) is reported as “Active”, the Activity [2] is reported as “Active” and the Activity (661W-A11 [3]) is reported as “Active”. The Activity [4] was “<=70%”.

With `CCN(CC)CC.O=c1c2nc(Br)n([C@@H]3O[C@@H]4COP(=S)(S)O[C@H]4[C@H]3O)c2nc2[nH]c(-c3ccccc3)cn12` (some centres undefined) the Activity (661W-A11 [1]) was “Active”, the Activity [2] was “Active” and the Activity (661W-A11 [3]) was “Active”. The Activity [5] was “Non-Toxic”.

With `O=c1c2nc(Br)n([C@@H]3O[C@@H]4COP(=O)(O)O[C@H]4[C@H]3O)c2nc2[nH]c(-c3ccccc3)cn12` the Activity (661W-A11 [1]) was “inactive” and the Activity (661W-A11 [3]) was “inactive”.

In the case of `CCN(CC)CC.O=c1c2nc(Br)n([C@@H]3O[C@@H]4CO[P@](O)(=S)O[C@H]4[C@H]3O)c2nc2[nH]c(-c3ccccc3)cn12`, the Activity (661W-A11 [1]) is reported as “Active”, the Activity [2] is reported as “Active” and the Activity (661W-A11 [3]) is reported as “Active”. The Activity [4] was “<=70%”.
